Assay results reported in ChEMBL document CHEMBL2034814, “Synthesis and evaluation of γ-lactam analogs of PGE₂ as EP4 and EP2/EP4 agonists” (Bioorg Med Chem, 2012).

How the values were obtained:
[1] = target: T1, Prostaglandin E2 receptor EP1 subtype (Mus musculus, UniProt P35375); assay: Displacement of [3H]PGE2 from mouse EP1 receptor expressed in CHO cells after 20 mins by scintillation counting; assay type: cell-based
T1 sequence (P35375 whole entry): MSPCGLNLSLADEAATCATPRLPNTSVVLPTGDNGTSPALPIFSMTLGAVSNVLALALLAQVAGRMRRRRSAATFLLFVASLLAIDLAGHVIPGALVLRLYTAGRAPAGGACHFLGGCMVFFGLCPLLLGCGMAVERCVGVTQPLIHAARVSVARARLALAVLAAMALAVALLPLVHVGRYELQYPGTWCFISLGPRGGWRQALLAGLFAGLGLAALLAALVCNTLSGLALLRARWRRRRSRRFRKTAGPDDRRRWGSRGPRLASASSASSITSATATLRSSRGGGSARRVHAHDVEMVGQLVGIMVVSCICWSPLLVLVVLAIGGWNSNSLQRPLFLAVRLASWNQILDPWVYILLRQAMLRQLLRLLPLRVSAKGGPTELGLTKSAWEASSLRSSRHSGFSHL

[2] = target: Prostaglandin E2 receptor EP2 subtype (Mus musculus, UniProt Q62053); assay: Displacement of [3H]PGE2 from mouse EP2 receptor expressed in CHO cells after 60 mins by scintillation counting; assay type: cell-based
Chain of Prostaglandin E2 receptor EP2 subtype (Mus musculus, UniProt Q62053) (Q62053 whole entry): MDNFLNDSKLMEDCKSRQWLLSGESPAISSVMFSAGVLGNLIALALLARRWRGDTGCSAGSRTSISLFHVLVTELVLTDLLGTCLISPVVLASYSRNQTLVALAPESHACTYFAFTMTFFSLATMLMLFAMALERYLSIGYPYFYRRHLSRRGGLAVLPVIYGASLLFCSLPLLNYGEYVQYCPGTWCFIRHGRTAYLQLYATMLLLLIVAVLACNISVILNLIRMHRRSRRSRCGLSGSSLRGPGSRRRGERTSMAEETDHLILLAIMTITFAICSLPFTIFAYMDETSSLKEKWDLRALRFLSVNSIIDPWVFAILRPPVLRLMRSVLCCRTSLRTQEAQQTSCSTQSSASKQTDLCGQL

[3] = target: T2, Prostaglandin E2 receptor EP3 subtype (Mus musculus, UniProt P30557); assay: Displacement of [3H]PGE2 from mouse EP3 receptor expressed in CHO cells after 60 mins by scintillation counting; assay type: cell-based
T2 sequence (P30557 whole entry): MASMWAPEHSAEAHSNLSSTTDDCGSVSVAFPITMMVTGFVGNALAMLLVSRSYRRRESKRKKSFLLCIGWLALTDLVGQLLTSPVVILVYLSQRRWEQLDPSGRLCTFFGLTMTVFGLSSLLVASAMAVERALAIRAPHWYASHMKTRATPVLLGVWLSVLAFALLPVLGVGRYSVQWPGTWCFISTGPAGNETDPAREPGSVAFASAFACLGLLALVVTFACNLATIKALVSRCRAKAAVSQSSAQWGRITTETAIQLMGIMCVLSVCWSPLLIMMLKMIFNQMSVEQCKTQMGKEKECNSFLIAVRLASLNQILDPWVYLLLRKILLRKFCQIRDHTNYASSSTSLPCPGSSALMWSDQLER

[4] = target: Prostaglandin E2 receptor EP4 subtype (Mus musculus, UniProt P32240); assay: Displacement of [3H]PGE2 from mouse EP4 receptor expressed in CHO cells after 60 mins by scintillation counting; assay type: cell-based
Chain of Prostaglandin E2 receptor EP4 subtype (Mus musculus, UniProt P32240) (P32240 whole entry): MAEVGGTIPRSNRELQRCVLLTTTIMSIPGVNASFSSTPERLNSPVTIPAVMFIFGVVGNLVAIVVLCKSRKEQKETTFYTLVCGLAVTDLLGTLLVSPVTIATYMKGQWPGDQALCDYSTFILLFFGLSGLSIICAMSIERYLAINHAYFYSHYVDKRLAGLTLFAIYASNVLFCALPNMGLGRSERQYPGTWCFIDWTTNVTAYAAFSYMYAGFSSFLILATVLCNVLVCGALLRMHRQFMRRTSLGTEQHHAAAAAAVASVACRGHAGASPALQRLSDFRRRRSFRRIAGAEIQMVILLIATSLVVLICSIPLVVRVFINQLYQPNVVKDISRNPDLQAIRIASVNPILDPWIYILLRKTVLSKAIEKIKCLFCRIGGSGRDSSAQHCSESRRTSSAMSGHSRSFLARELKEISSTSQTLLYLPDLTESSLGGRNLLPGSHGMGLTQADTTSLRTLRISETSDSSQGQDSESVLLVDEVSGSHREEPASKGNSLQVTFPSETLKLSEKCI

[5] = target: Prostaglandin E2 receptor EP2 subtype (Rattus norvegicus, UniProt Q62928); assay: Agonist activity at rat EP2 receptor expressed in CHO cells assessed as cAMP production after 10 mins by radioimmunoassay; assay type: functional, cell-based
Chain of Prostaglandin E2 receptor EP2 subtype (Rattus norvegicus, UniProt Q62928) (Q62928 whole entry): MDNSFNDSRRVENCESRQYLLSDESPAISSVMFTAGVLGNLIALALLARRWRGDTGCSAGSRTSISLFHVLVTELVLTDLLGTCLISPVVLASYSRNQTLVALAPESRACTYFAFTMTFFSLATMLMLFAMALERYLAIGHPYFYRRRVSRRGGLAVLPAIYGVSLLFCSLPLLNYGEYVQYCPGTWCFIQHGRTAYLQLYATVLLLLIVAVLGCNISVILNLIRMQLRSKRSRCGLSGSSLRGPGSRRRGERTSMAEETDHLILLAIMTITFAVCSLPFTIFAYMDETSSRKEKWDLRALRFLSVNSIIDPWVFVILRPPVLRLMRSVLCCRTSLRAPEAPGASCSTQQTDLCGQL
Outline: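 CHO cells expressing rat EP2 receptor, seeded 1 × 10^5 cells/well and grown 2 days; washed, incubated 10 min at 37 °C in MEM with 2 µM diclofenac, then preincubated 10 min in assay medium with 1% BSA. Compound added, 10 min at 37 °C, stopped with ice-cold 10% trichloroacetic acid; cAMP measured by radioimmunoassay.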

[6] = target: Prostaglandin E2 receptor EP4 subtype (Rattus norvegicus, UniProt P43114); assay: Agonist activity at rat EP4 receptor expressed in CHO cells assessed as cAMP production after 10 mins by radioimmunoassay; assay type: functional, cell-based
Chain of Prostaglandin E2 receptor EP4 subtype (Rattus norvegicus, UniProt P43114) (P43114 whole entry): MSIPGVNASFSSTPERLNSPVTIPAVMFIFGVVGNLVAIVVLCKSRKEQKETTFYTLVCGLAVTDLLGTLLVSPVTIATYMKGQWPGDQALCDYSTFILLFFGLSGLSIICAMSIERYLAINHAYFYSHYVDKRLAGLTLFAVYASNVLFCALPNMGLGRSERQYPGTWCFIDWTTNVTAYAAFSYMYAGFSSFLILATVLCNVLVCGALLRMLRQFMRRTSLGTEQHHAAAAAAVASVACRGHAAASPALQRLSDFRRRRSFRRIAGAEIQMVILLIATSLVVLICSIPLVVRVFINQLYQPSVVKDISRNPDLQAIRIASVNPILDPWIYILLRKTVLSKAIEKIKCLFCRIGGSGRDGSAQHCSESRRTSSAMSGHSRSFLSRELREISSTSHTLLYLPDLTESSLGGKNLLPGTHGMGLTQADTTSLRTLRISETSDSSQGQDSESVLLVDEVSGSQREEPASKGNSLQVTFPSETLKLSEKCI

Rattus norvegicus [7] = assay: Induction of bone fracture healing in CrJ:CD(SD)IGS rat assessed as breaking strength of fractured fibulae at 3 ug/kg administered tropically as PLGA microsphere formulation measured after 17 days relative to control; assay type: functional
Outline: (§1)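 Male Sprague–Dawley rats, 8 weeks old. Under sodium pentobarbital (30–50 mg/kg) the left fibula midshaft was exposed and cut. Compound in PLGA microspheres injected topically at the fracture. At 17 days fibulae removed for three-point destructive bending; breaking strength expressed as % of the mean of nonfractured fibulae from intact rats, with vehicle-treated fractured controls.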

Rattus norvegicus [8] = assay: Induction of bone fracture healing in CrJ:CD(SD)IGS rat assessed as breaking strength of fractured fibulae at 10 ug/kg administered tropically as PLGA microsphere formulation measured after 17 days relative to control; assay type: functional; outline: as §1
Rattus norvegicus [9] = assay: Induction of bone fracture healing in CrJ:CD(SD)IGS rat assessed as breaking strength of fractured fibulae at 30 ug/kg administered tropically as PLGA microsphere formulation measured after 17 days relative to control; assay type: functional; outline: as §1
Rattus norvegicus [10] = assay: Induction of bone fracture healing in CrJ:CD(SD)IGS rat assessed as breaking strength of fractured fibulae at 100 ug/kg administered tropically as PLGA microsphere formulation measured after 17 days relative to control; assay type: functional; outline: as §1
Rattus norvegicus [11] = assay: Induction of bone fracture healing in CrJ:CD(SD)IGS rat assessed as breaking strength of fractured fibulae at 300 ug/kg administered tropically as PLGA microsphere formulation measured after 17 days relative to control; assay type: functional; outline: as §1
Rattus norvegicus [12] = assay: Induction of bone fracture healing in CrJ:CD(SD)IGS rat assessed as breaking strength of fractured fibulae administered tropically as PLGA microsphere formulation measured after 17 days relative to control; assay type: functional, organism-based; outline: as §1
[13] = Drug release from PLGA microsphere assessed as compound remaining in microsphere at 100 ug/ml after 7 days in presence of 5% methanol; assay type: physicochemical; conditions: 168 h
[14] = Drug release from PLGA microsphere assessed as compound remaining in microsphere at 100 ug/ml after 14 days in presence of 5% methanol; assay type: physicochemical; conditions: 336 h
[15] = Drug release from PLGA microsphere assessed as compound remaining in microsphere at 100 ug/ml after 21 days in presence of 5% methanol; assay type: physicochemical; conditions: 504 h
[16] = Drug release from PLGA microsphere assessed as compound remaining in microsphere at 100 ug/ml after 28 days in presence of 5% methanol; assay type: physicochemical; conditions: 672 h
Rattus norvegicus [17] = assay: Toxicity in CrJ:CD(SD)IGS rat assessed as change in mean blood pressure at 300 ug/kg administered tropically as PLGA microsphere formulation; assay type: organism-based; conditions: in vivo, topical_or_ocular, 0.3 mg/kg
Outline: (§2)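 Male Sprague–Dawley rats, 7–9 weeks old, anesthetized with urethane (1.5 g/kg, sc); compound given as PLGA microsphere formulation, with heart rate and mean blood pressure monitored.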

Rattus norvegicus [18] = assay: Toxicity in CrJ:CD(SD)IGS rat assessed as change in mean blood pressure at 1000 ug/kg administered tropically as PLGA microsphere formulation; assay type: organism-based; conditions: in vivo, topical_or_ocular, 1 mg/kg; outline: as §2
Rattus norvegicus [19] = assay: Toxicity in CrJ:CD(SD)IGS rat assessed as change in mean blood pressure at 3000 ug/kg administered tropically as PLGA microsphere formulation; assay type: organism-based; conditions: in vivo, topical_or_ocular, 3 mg/kg; outline: as §2
Rattus norvegicus [20] = assay: Toxicity in CrJ:CD(SD)IGS rat assessed as change in heart rate at 300 ug/kg, administered tropically as PLGA microsphere formulation; assay type: organism-based; conditions: in vivo, topical_or_ocular, 0.3 mg/kg; outline: as §2
Rattus norvegicus [21] = assay: Toxicity in CrJ:CD(SD)IGS rat assessed as change in heart rate at 1000 ug/kg, administered tropically as PLGA microsphere formulation; assay type: organism-based; conditions: in vivo, topical_or_ocular, 1 mg/kg; outline: as §2
Rattus norvegicus [22] = assay: Toxicity in CrJ:CD(SD)IGS rat assessed as change in heart rate at 3000 ug/kg, administered tropically as PLGA microsphere formulation; assay type: organism-based; conditions: in vivo, topical_or_ocular, 3 mg/kg; outline: as §2
[23] = Drug release from PLGA microsphere assessed as compound remaining in microsphere at 100 ug/ml after 7 days; assay type: physicochemical; conditions: 168 h
[24] = Drug release from PLGA microsphere assessed as compound remaining in microsphere at 100 ug/ml after 14 days; assay type: physicochemical; conditions: 336 h
[25] = Drug release from PLGA microsphere assessed as compound remaining in microsphere at 100 ug/ml after 21 days; assay type: physicochemical; conditions: 504 h
[26] = Drug release from PLGA microsphere assessed as compound remaining in microsphere at 100 ug/ml after 28 days; assay type: physicochemical; conditions: 672 h

Compound | Ki [1] | Ki [2] | Ki [3] | Ki [4] | EC50 [6] | Activity (Rattus norvegicus [9]) | Activity (Rattus norvegicus [10]) | Activity (Rattus norvegicus [11]) | Activity (Rattus norvegicus [12]) | further results
Cc1ccc2oc(-c3cccc(C[C@H](O)/C=C/[C@H]4CCC(=O)N4CCSc4nc(C(=O)O)cs4)c3)nc2c1 | 1300 nM | 21 nM | > 10 µM | 0.21 nM | 8.8 nM | 98.1% | 136% | 144.3% | Dose-dependent effect | EC50 [5]: > 10 µM; Activity (Rattus norvegicus [7]): 77.7%; Activity (Rattus norvegicus [8]): 87.7%; Activity [13]: 99.6%; Activity [14]: 93.1%; Activity [15]: 85.2%; Activity [16]: 79.3%
O=C(O)CCCSCCN1C(=O)CC[C@@H]1/C=C/[C@@H](O)Cc1cccc(-c2cc3ccccc3o2)c1 | > 10000 nM | 2000 nM | > 10 µM | 0.1 nM | 7 nM | 95.4% | 136.3% | 154% | Dose-dependent effect | Activity (Rattus norvegicus [17]): 98.4%; Activity (Rattus norvegicus [18]): 98.2%; Activity (Rattus norvegicus [19]): 97.3%; Activity (Rattus norvegicus [20]): 106.3%; Activity (Rattus norvegicus [21]): 104.6%; Activity (Rattus norvegicus [22]): 111.4%; Activity [23]: 94.8%; Activity [24]: 91.1%; Activity [25]: 83.5%; Activity [26]: 46.3%
